Laboratory results reported in ChEMBL document CHEMBL1149773, “Synthesis, determination of the lipophilicity, anticancer and antimicrobial properties of some fused 1,2,4-triazole derivatives” (Eur J Med Chem, 2008).
Values after ≈ are worked out from the molar mass of the structure shown.

Assays:
[1] = Lipophilicity, log kw in dioxane aqueous system at pH 3.5; assay type: physicochemical; conditions: buffer
Outline: (§1)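 RP-HPLC on an octadecyl silica column (150 × 4.6 mm, 5 µm) at 22 ± 1 °C, flow 1.0 mL min⁻¹, UV detection at 254 nm. Mobile phase was methanol, acetonitrile or dioxane with water and 0.01 M phosphate buffer pH 3.5 containing 0.05 M DEA. log k_W was extrapolated to pure water by regression.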

[2] = Lipophilicity, log kw in acetonitrile aqueous system at pH 3.5; assay type: physicochemical; outline: as §1
[3] = Lipophilicity, log kw in methanol aqueous system at pH 3.5; assay type: physicochemical; outline: as §1
[4] = Antiproliferative activity against human skin fibroblast assessed as cell viability at 1 uM by MTT assay; assay type: cell-based; conditions: human skin fibroblasts, read-out: Activity
Outline: (§2)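 Log-phase cells, kept in supplemented RPMI 1640 (HSF in DMEM/10% FBS) at 37 °C, 5% CO2, were exposed 24 h to 1, 50 or 100 µM compound from DMSO. They were washed, given 0.5 mg/mL MTT in HEPES buffer pH 7.4 for 45 min at 37 °C, and formazan was dissolved in DMSO and read at 570 nm. Values are % viability versus control from three independent measurements.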

[5] = Antiproliferative activity against human skin fibroblast assessed as cell viability at 50 uM by MTT assay; assay type: cell-based; conditions: human skin fibroblasts, read-out: Activity
Outline: (§3)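 MTT viability assay on primary human skin fibroblasts grown in DMEM with 10% FBS and penicillin/streptomycin. Compounds were dissolved in DMSO and given at 1, 50 or 100 µM for 24 h. Cells were washed in HEPES-buffered medium (pH 7.4) and then given MTT 0.5 mg mL⁻¹ for 45 min at 37 °C. Formazan was dissolved in DMSO and read at 570 nm. Viability is % of control; three independent measurements.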

[6] = Antiproliferative activity against human skin fibroblast assessed as cell viability at 100 uM by MTT assay; assay type: cell-based; conditions: human skin fibroblasts, read-out: Activity; outline: as §3
[7] = Antiproliferative activity against human RPMI cells assessed as cell viability at 1 uM by MTT assay; assay type: functional; conditions: read-out: Activity; outline: as §2
[8] = Antiproliferative activity against human RPMI cells assessed as cell viability at 50 uM by MTT assay; assay type: functional; conditions: read-out: Activity; outline: as §2
[9] = Antiproliferative activity against human RPMI cells assessed as cell viability at 100 uM by MTT assay; assay type: functional; conditions: read-out: Activity; outline: as §2
[10] = tested on: HeLa; experiment: Antiproliferative activity against human HeLa cells assessed as cell viability at 1 uM by MTT assay; assay type: functional; conditions: read-out: Activity; outline: as §2
[11] = tested on: HeLa; experiment: Antiproliferative activity against human HeLa cells assessed as cell viability at 50 uM by MTT assay; assay type: functional; conditions: read-out: Activity; outline: as §2
[12] = tested on: HeLa; experiment: Antiproliferative activity against human HeLa cells assessed as cell viability at 100 uM by MTT assay; assay type: functional; conditions: read-out: Activity; outline: as §2
[13] = tested on: Pseudomonas aeruginosa; experiment: Antimicrobial activity against Pseudomonas aeruginosa ATCC 27853 at 200 ug/mL by disc-diffusion method; assay type: functional; conditions: read-out: IZ
Outline: (§4)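 Kirby–Bauer disc diffusion: 5 mm paper discs soaked in compound solution in DMSO (100 or 200 µg/mL; reference drugs 200 µg/mL) and laid on inoculated Mueller-Hinton agar (bacteria) or Sabouraud agar (C. albicans, Aspergillus). DMSO discs were the control. Plates ran 24 h at 35 °C. Inhibition zone diameter was scored 0–10 mm R, 11–16 mm I, 17–25 mm S; triplicate.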

[14] = tested on: Proteus vulgaris; experiment: Antimicrobial activity against Proteus vulgaris at 100 ug/mL by disc-diffusion method; assay type: functional; conditions: read-out: IZ; outline: as §4
[15] = tested on: Proteus vulgaris; experiment: Antimicrobial activity against Proteus vulgaris at 200 ug/mL by disc-diffusion method; assay type: functional; conditions: read-out: IZ; outline: as §4
[16] = tested on: Klebsiella pneumoniae; experiment: Antimicrobial activity against Klebsiella pneumoniae at 100 ug/mL by disc-diffusion method; assay type: functional; conditions: read-out: IZ; outline: as §4
[17] = tested on: Klebsiella pneumoniae; experiment: Antimicrobial activity against Klebsiella pneumoniae at 200 ug/mL by disc-diffusion method; assay type: functional; conditions: read-out: IZ; outline: as §4
[18] = tested on: Klebsiella aerogenes; experiment: Antimicrobial activity against Enterobacter aerogenes at 100 ug/mL by disc-diffusion method; assay type: functional; conditions: read-out: IZ; outline: as §4
[19] = tested on: Klebsiella aerogenes; experiment: Antimicrobial activity against Enterobacter aerogenes at 200 ug/mL by disc-diffusion method; assay type: functional; conditions: read-out: IZ; outline: as §4
[20] = tested on: Staphylococcus aureus; experiment: Antimicrobial activity against Staphylococcus aureus ATCC 25923 at 100 ug/mL by disc-diffusion method; assay type: functional; conditions: read-out: IZ; outline: as §4
[21] = tested on: Staphylococcus aureus; experiment: Antimicrobial activity against Staphylococcus aureus ATCC 25923 at 200 ug/mL by disc-diffusion method; assay type: functional; conditions: read-out: IZ; outline: as §4
[22] = tested on: Staphylococcus epidermidis; experiment: Antimicrobial activity against Staphylococcus epidermidis at 100 ug/mL by disc-diffusion method; assay type: functional; conditions: read-out: IZ; outline: as §4
[23] = tested on: Staphylococcus epidermidis; experiment: Antimicrobial activity against Staphylococcus epidermidis at 200 ug/mL by disc-diffusion method; assay type: functional; conditions: read-out: IZ; outline: as §4
[24] = tested on: Streptococcus pyogenes; experiment: Antimicrobial activity against Streptococcus pyogenes at 100 ug/mL by disc-diffusion method; assay type: functional; conditions: read-out: IZ; outline: as §4
[25] = tested on: Streptococcus pyogenes; experiment: Antimicrobial activity against Streptococcus pyogenes at 200 ug/mL by disc-diffusion method; assay type: functional; conditions: read-out: IZ; outline: as §4
[26] = tested on: Streptococcus agalactiae; experiment: Antimicrobial activity against Streptococcus agalactiae at 100 ug/mL by disc-diffusion method; assay type: functional; conditions: read-out: IZ; outline: as §4
[27] = tested on: Streptococcus agalactiae; experiment: Antimicrobial activity against Streptococcus agalactiae at 200 ug/mL by disc-diffusion method; assay type: functional; conditions: read-out: IZ; outline: as §4
[28] = tested on: Candida albicans; experiment: Antimicrobial activity against Candida albicans ATCC 10231 at 100 ug/mL by disc-diffusion method; assay type: functional; conditions: read-out: IZ; outline: as §4
[29] = tested on: Candida albicans; experiment: Antimicrobial activity against Candida albicans ATCC 10231 at 200 ug/mL by disc-diffusion method; assay type: functional; conditions: read-out: IZ; outline: as §4
[30] = tested on: Aspergillus sp.; experiment: Antimicrobial activity against Aspergillus sp. at 100 ug/mL by disc-diffusion method; assay type: functional; conditions: read-out: IZ; outline: as §4
[31] = tested on: Aspergillus sp.; experiment: Antimicrobial activity against Aspergillus sp. at 200 ug/mL by disc-diffusion method; assay type: functional; conditions: read-out: IZ; outline: as §4
[32] = tested on: Pseudomonas aeruginosa; experiment: Antimicrobial activity against Pseudomonas aeruginosa ATCC 27853 after 24 hrs by microdilution assay; assay type: functional; conditions: ATCC 27853, 24 h
[33] = tested on: Escherichia coli; experiment: Antimicrobial activity against Escherichia coli ATCC 25922 at 100 ug/mL by disc-diffusion method; assay type: functional; conditions: read-out: IZ; outline: as §4
[34] = tested on: Escherichia coli; experiment: Antimicrobial activity against Escherichia coli ATCC 25922 at 200 ug/mL by disc-diffusion method; assay type: functional; conditions: read-out: IZ; outline: as §4
[35] = tested on: Pseudomonas aeruginosa; experiment: Antimicrobial activity against Pseudomonas aeruginosa ATCC 27853 at 100 ug/mL by disc-diffusion method; assay type: functional; conditions: read-out: IZ; outline: as §4
[36] = tested on: Staphylococcus aureus; experiment: Antimicrobial activity against Staphylococcus aureus ATCC 25923 after 24 hrs by microdilution assay; assay type: functional; conditions: ATCC 25923, 24 h

Compound: Clc1ccc(N2CCn3cnnc32)cc1
- logKw [1]: 1.89
- logKw [2]: 2.7
- logKw [3]: 2.19
- viability at 1 µM [4]: 101%
- viability at 50 µM [5]: 90.9%
- viability at 100 µM [6]: 90.7%
- viability at 1 µM [7]: 104%
- viability at 50 µM [8]: 96.9%
- viability at 100 µM [9]: 87.5%
- viability at 1 µM [10]: 77.9%
- viability at 50 µM [11]: 67.6%
- viability at 100 µM [12]: 68.4%

Compound: Clc1ccc(OCc2nnc3n2CCN3c2ccc(Cl)c(Cl)c2)c(Cl)c1
- zone of inhibition at 200 µg/mL [13]: 17 mm
- zone of inhibition at 100 µg/mL [14]: 11 mm
- zone of inhibition at 200 µg/mL [15]: 17 mm
- zone of inhibition at 100 µg/mL [16]: 0 mm
- zone of inhibition at 200 µg/mL [17]: 11 mm
- zone of inhibition at 100 µg/mL [18]: 0 mm
- zone of inhibition at 200 µg/mL [19]: 11 mm
- zone of inhibition at 100 µg/mL [20]: 0 mm
- zone of inhibition at 200 µg/mL [21]: 0 mm
- zone of inhibition at 100 µg/mL [22]: 0 mm
- zone of inhibition at 200 µg/mL [23]: 0 mm
- zone of inhibition at 100 µg/mL [24]: 0 mm
- zone of inhibition at 200 µg/mL [25]: 0 mm
- zone of inhibition at 100 µg/mL [26]: 0 mm
- zone of inhibition at 200 µg/mL [27]: 0 mm
- zone of inhibition at 100 µg/mL [28]: 0 mm
- zone of inhibition at 200 µg/mL [29]: 0 mm
- zone of inhibition at 100 µg/mL [30]: 0 mm
- zone of inhibition at 200 µg/mL [31]: 0 mm
- MIC [32]: 36.3 µM (≈ 15.6 µg/mL)
- logKw [1]: 4.61
- logKw [2]: 3.32
- logKw [3]: 6
- zone of inhibition at 100 µg/mL [33]: 0 mm
- zone of inhibition at 200 µg/mL [34]: 0 mm
- zone of inhibition at 100 µg/mL [35]: 11 mm

Compound: c1ccc(N2CCn3cnnc32)cc1
- logKw [1]: 1.16
- logKw [2]: 1.37
- logKw [3]: 1.62
- viability at 1 µM [4]: 97.6%
- viability at 50 µM [5]: 89.5%
- viability at 100 µM [6]: 85.6%
- viability at 1 µM [7]: 99.3%
- viability at 50 µM [8]: 102%
- viability at 100 µM [9]: 97.6%
- viability at 1 µM [10]: 73.2%
- viability at 50 µM [11]: 75.4%
- viability at 100 µM [12]: 72.8%

Compound: c1ccc(OCc2nnc3n2CCN3c2ccccc2)cc1
- logKw [1]: 1.78
- logKw [2]: 1.37
- logKw [3]: 1.62
- viability at 1 µM [4]: 91.7%
- viability at 50 µM [5]: 87.6%
- viability at 100 µM [6]: 83%
- viability at 1 µM [7]: 104%
- viability at 50 µM [8]: 99%
- viability at 100 µM [9]: 101%
- viability at 1 µM [10]: 85.3%
- viability at 50 µM [11]: 71.1%
- viability at 100 µM [12]: 70.3%

Compound: Clc1ccc(N2CCn3cnnc32)cc1Cl
- logKw [1]: 2.49
- logKw [2]: 2.11
- logKw [3]: 2.92

Compound: Cc1ccc(N2CCn3c(COc4ccc(Cl)cc4C)nnc32)cc1
- zone of inhibition at 200 µg/mL [13]: 0 mm
- zone of inhibition at 100 µg/mL [14]: 0 mm
- zone of inhibition at 200 µg/mL [15]: 0 mm
- zone of inhibition at 100 µg/mL [16]: 0 mm
- zone of inhibition at 200 µg/mL [17]: 0 mm
- zone of inhibition at 100 µg/mL [18]: 0 mm
- zone of inhibition at 200 µg/mL [19]: 0 mm
- zone of inhibition at 100 µg/mL [20]: 11 mm
- zone of inhibition at 200 µg/mL [21]: 17 mm
- zone of inhibition at 100 µg/mL [22]: 11 mm
- zone of inhibition at 200 µg/mL [23]: 17 mm
- zone of inhibition at 100 µg/mL [24]: 0 mm
- zone of inhibition at 200 µg/mL [25]: 0 mm
- zone of inhibition at 100 µg/mL [26]: 0 mm
- zone of inhibition at 200 µg/mL [27]: 0 mm
- zone of inhibition at 100 µg/mL [28]: 0 mm
- zone of inhibition at 200 µg/mL [29]: 0 mm
- zone of inhibition at 100 µg/mL [30]: 0 mm
- zone of inhibition at 200 µg/mL [31]: 0 mm
- MIC [36]: 44 µM (≈ 15.6 µg/mL)
- logKw [1]: 1.1
- logKw [2]: 1
- logKw [3]: 1.58
- viability at 1 µM [4]: 74.9%
- viability at 50 µM [5]: 56.9%
- viability at 100 µM [6]: 62.1%
- viability at 1 µM [7]: 85.5%
- viability at 50 µM [8]: 27.7%
- viability at 100 µM [9]: 25.4%
- viability at 1 µM [10]: 95.1%
- viability at 50 µM [11]: 75.2%
- viability at 100 µM [12]: 75.6%
- zone of inhibition at 100 µg/mL [33]: 0 mm
- zone of inhibition at 200 µg/mL [34]: 0 mm
- zone of inhibition at 100 µg/mL [35]: 0 mm

Compound: O=C(N[C@H](CO)[C@H](O)c1ccc([N+](=O)[O-])cc1)C(Cl)Cl [CHLORAMPHENICOL]
- MIC [36]: 12.4 µM (≈ 4.01 µg/mL)
- MIC [32]: > 387 µM
